From ChEMBL document CHEMBL3259728, “Design, synthesis and biological evaluation of some novel substituted quinazolines as antitumor agents” (2014)

test system: NCI-H522; test: Growth inhibition of human NCI-H522 cells at 10 uM after 48 hrs by SRB assay; type: functional; settings: NCI-H522, 48 h, read-out: GI
In short: (§1)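 NCI-60 primary one-dose screen run at the US NCI, with human tumour lines from nine cancer types. Compound added once at 10^-5 M, followed by 48 h incubation. End point was sulforhodamine B protein staining read spectrophotometrically. Result given as percent growth of treated cells against untreated controls, reported as % growth inhibition.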

| Structure (SMILES) | inhibition of growth at 10 µM [%] |
| --- | --- |
| Cc1ccc(C(=O)Nc2ccc(Cl)cc2C(=O)Nc2ccccn2)cc1 | 22 |

test system: T47D; test: Growth inhibition of human T47D cells at 10 uM after 48 hrs by SRB assay; type: functional; settings: read-out: GI; in short: as §1

| Structure (SMILES) | inhibition of growth at 10 µM [%] |
| --- | --- |
| Cc1ccc(C(=O)Nc2ccc(Cl)cc2C(=O)Nc2ccccn2)cc1 | 20 |

test system: K562; test: Growth inhibition of human K562 cells at 10 uM after 48 hrs by SRB assay; type: functional; settings: K562, 48 h, read-out: GI; in short: as §1

| Structure (SMILES) | inhibition of growth at 10 µM [%] |
| --- | --- |
| Cc1ccc(C(=O)Nc2ccc(Cl)cc2C(=O)Nc2ccccn2)cc1 | 35 |

test system: U-251; test: Growth inhibition of human U251 cells at 10 uM after 48 hrs by SRB assay; type: functional; settings: U-251, 48 h, read-out: GI; in short: as §1

| Structure (SMILES) | inhibition of growth at 10 µM [%] |
| --- | --- |
| Cc1ccc(C(=O)Nc2ccc(Cl)cc2C(=O)Nc2ccccn2)cc1 | < 10 |

test system: not listed separately; test: Growth inhibition of human OVCAR8 cells at 10 uM after 48 hrs by SRB assay; type: functional; settings: OVCAR-8, 48 h, read-out: GI; in short: as §1

| Structure (SMILES) | inhibition of growth at 10 µM [%] |
| --- | --- |
| Cc1ccc(C(=O)Nc2ccc(Cl)cc2C(=O)Nc2ccccn2)cc1 | < 10 |

test system: not listed separately; test: Growth inhibition of human UACC62 cells at 10 uM after 48 hrs by SRB assay; type: functional; settings: UACC-62, 48 h, read-out: GI; in short: as §1

| Structure (SMILES) | inhibition of growth at 10 µM [%] |
| --- | --- |
| Cc1ccc(C(=O)Nc2ccc(Cl)cc2C(=O)Nc2ccccn2)cc1 | 16 |

test system: SK-MEL-5; test: Growth inhibition of human SK-MEL-5 cells at 10 uM after 48 hrs by SRB assay; type: functional; settings: SK-MEL-5, 48 h, read-out: GI; in short: as §1

| Structure (SMILES) | inhibition of growth at 10 µM [%] |
| --- | --- |
| Cc1ccc(C(=O)Nc2ccc(Cl)cc2C(=O)Nc2ccccn2)cc1 | 39 |

test system: NCI-H226; test: Growth inhibition of human NCI-H226 cells at 10 uM after 48 hrs by SRB assay; type: functional; settings: NCI-H226, 48 h, read-out: GI; in short: as §1

| Structure (SMILES) | inhibition of growth at 10 µM [%] |
| --- | --- |
| Cc1ccc(C(=O)Nc2ccc(Cl)cc2C(=O)Nc2ccccn2)cc1 | < 10 |

test system: SK-MEL-2; test: Growth inhibition of human SK-MEL-2 cells at 10 uM after 48 hrs by SRB assay; type: functional; settings: SK-MEL-2, 48 h, read-out: GI; in short: as §1

| Structure (SMILES) | inhibition of growth at 10 µM [%] |
| --- | --- |
| Cc1ccc(C(=O)Nc2ccc(Cl)cc2C(=O)Nc2ccccn2)cc1 | < 10 |

test system: SF-268; test: Growth inhibition of human SF268 cells at 10 uM after 48 hrs by SRB assay; type: functional; settings: SF-268, 48 h, read-out: GI; in short: as §1

| Structure (SMILES) | inhibition of growth at 10 µM [%] |
| --- | --- |
| Cc1ccc(C(=O)Nc2ccc(Cl)cc2C(=O)Nc2ccccn2)cc1 | 13 |

test system: MDA-MB-468; test: Growth inhibition of human MDA-MB-468 cells assessed as cell growth at 10 uM after 48 hrs by SRB assay; type: functional; settings: MDA-MB-468, 48 h, read-out: GI; in short: as §1

| Structure (SMILES) | inhibition of growth at 10 µM [%] |
| --- | --- |
| Cc1ccc(C(=O)Nc2ccc(Cl)cc2C(=O)Nc2ccccn2)cc1 | 11 |

test system: not listed separately; test: Growth inhibition of human NCI-ADR-RES cells at 10 uM after 48 hrs by SRB assay; type: functional; settings: read-out: GI; in short: as §1

| Structure (SMILES) | inhibition of growth at 10 µM [%] |
| --- | --- |
| Cc1ccc(C(=O)Nc2ccc(Cl)cc2C(=O)Nc2ccccn2)cc1 | < 10 |

test system: not listed separately; test: Growth inhibition of human SF539 cells at 10 uM after 48 hrs by SRB assay; type: functional; settings: SF-539, 48 h, read-out: GI; in short: as §1

| Structure (SMILES) | inhibition of growth at 10 µM [%] |
| --- | --- |
| Cc1ccc(C(=O)Nc2ccc(Cl)cc2C(=O)Nc2ccccn2)cc1 | 22 |

test system: not listed separately; test: Growth inhibition of human UACC257 cells at 10 uM after 48 hrs by SRB assay; type: functional; settings: UACC-257, 48 h, read-out: GI; in short: as §1

| Structure (SMILES) | inhibition of growth at 10 µM [%] |
| --- | --- |
| Cc1ccc(C(=O)Nc2ccc(Cl)cc2C(=O)Nc2ccccn2)cc1 | < 10 |

test system: HT-29; test: Growth inhibition of human HT-29 cells at 10 uM after 48 hrs by SRB assay; type: functional; settings: HT-29, 48 h, read-out: GI; in short: as §1

| Structure (SMILES) | inhibition of growth at 10 µM [%] |
| --- | --- |
| Cc1ccc(C(=O)Nc2ccc(Cl)cc2C(=O)Nc2ccccn2)cc1 | 14 |

test system: not listed separately; test: Growth inhibition of human BT549 cells at 10 uM after 48 hrs by SRB assay; type: functional; settings: BT-549, 48 h, read-out: GI
In short: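 NCI primary one-dose screen. A single concentration of 10^-5 M was added to the cell culture, followed by 48 h incubation and an SRB protein-dye endpoint read spectrophotometrically. Results are growth percentage relative to untreated control cells, reported as % growth inhibition.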

| Structure (SMILES) | inhibition of growth at 10 µM [%] |
| --- | --- |
| Cc1ccc(C(=O)Nc2ccc(Cl)cc2C(=O)Nc2ccccn2)cc1 | < 10 |

test system: SNB-75; test: Growth inhibition of human SNB75 cells at 10 uM after 48 hrs by SRB assay; type: functional; settings: SNB-75, 48 h, read-out: GI; in short: as §1

| Structure (SMILES) | inhibition of growth at 10 µM [%] |
| --- | --- |
| Cc1ccc(C(=O)Nc2ccc(Cl)cc2C(=O)Nc2ccccn2)cc1 | 24 |

test system: not listed separately; test: Growth inhibition of human HCT15 cells at 10 uM after 48 hrs by SRB assay; type: functional; settings: HCT-15, 48 h, read-out: GI; in short: as §1

| Structure (SMILES) | inhibition of growth at 10 µM [%] |
| --- | --- |
| Cc1ccc(C(=O)Nc2ccc(Cl)cc2C(=O)Nc2ccccn2)cc1 | 14 |
